Experimental data reported in PMC7056512 (Cancer research, 2020).
Read-outs that look alike come from different tables or passages of the source.

Assays:
[1] = test system: HNSCC cell lines (013C, 036C, 049C, 067C); assay: nonadherent sphere formation; assay type: cell-based, human; conditions: 1,000nM
How it was run: (§1)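 3x10^3 cells/well in ultra-low-attachment wells with serum-free DMEM/F12 plus 10ng/ml EGF and 10ng/ml bFGF; medium supplemented on days 4, 7 and 10. Spheres (>50µm) imaged, counted and sized (diameter) at day 10. Replicates: 013C n=4 (16 wells); 036C, 049C and 067C n=3 (12 wells).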

[2] = test system: HNSCC cells and patient-matched CAFs; assay: protein synthesis, methionine analog incorporation; assay type: cell-based, human; conditions: for suppression of translation: 100nM, all cells; for inhibition of protein synthesis: at concentrations between 10 and 100nM, 1.5h treatment
[3] = test system: Det562 HNSCC cells; conditions: read-out: IC50, proliferation
[4] = test system: HNSCC cancer cells (Detroit562, FaDu); assay: clonogenic radio-modulation; assay type: cell-based, human; conditions: multiple SVC112 doses
[5] = test system: 067C cells; assay: nonadherent sphere formation; assay type: cell-based, human; conditions: 1,000nM, 10 days
How it was run: as §1

[6] = test system: 013C, 049C, 067C cells; assay: ribosome profiling; assay type: cell-based, human; conditions: 1,000nM, 6h
How it was run: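 Cells grown 48h in 10cm dishes to ~75% confluence, then treated 6h with DMSO or test compound at 1,000nM. Libraries built with the TruSeq Ribo Profile mammalian protocol. Total mRNA fragments and ribosome-protected fragments sequenced on Illumina HiSeq. RPF counts normalised to RNA-seq, with a >2-fold enrichment cutoff.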

[7] = test system: 067C cells; assay: SRB antiproliferative assay; assay type: cell-based, human; conditions: read-out: IC50, antiproliferative
[8] = test system: Myc in 067C cells; assay: Western blot densitometry of Myc; assay type: cell-based, human; conditions: 24h
[9] = test system: 19 HNSCC cell lines; assay: cell growth, CellTiter-Glo, 5 days; assay type: cell-based, human; conditions: read-out: average IC50, growth, average of 19 HNSCC lines
[10] = test system: CUHN036 CSCs; assay: sphere formation by CSCs sorted from PDX tumors; assay type: cell-based, human; conditions: 1,000nM
How it was run: (§2)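 CSCs sorted from PDX tumours plated at 1x10^4 per well in ultra-low-attachment wells. Medium was serum-free DMEM/F12 with 10ng/ml EGF and 10ng/ml bFGF, supplemented on days 4, 7 and 10. After 14 days, all spheres >50µm imaged, counted and diameter measured.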

[11] = biological target: cap-independent translation of capless luciferase mRNA; assay: in vitro translation of uncapped poly; assay type: biochemical, rabbit; conditions: read-out: IC50, in vitro cap-independent translation; 30 min at 30°C
[12] = test system: 013C cells; assay: SRB antiproliferative assay; assay type: cell-based, human; conditions: read-out: IC50, antiproliferative
[13] = biological target: eEF2 release from the ribosome (Homo sapiens, UniProt P13639); assay: co-immunoprecipitation of eEF2 with ribosomal protein RPL13a; assay type: cell-based; conditions: 100nM; 013C and 036C cells
[14] = test system: Myc in 013C cells; assay: Western blot densitometry of Myc; assay type: cell-based, human; conditions: 24h
[15] = test system: CUHN004 CSCs; assay: sphere formation by CSCs sorted from PDX tumors; assay type: cell-based, human; conditions: 1,000nM
How it was run: as §2

[16] = test system: 013C cells; assay: nonadherent sphere formation; assay type: cell-based, human; conditions: 1,000nM, 10 days
How it was run: as §1

[17] = test system: 036C cells; assay: protein synthesis, methionine analog incorporation; assay type: cell-based, human; conditions: 1nM
[18] = test system: CUHN013 PDX; assay: PDX efficacy study; assay type: in vivo, Athymic Nude-Foxn1^nu mice
How it was run: (§3)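 Tumor pieces from 4th-8th-generation PDX implanted on both flanks of 6-10-week-old female mice. Anesthetized mice shielded except flank tumors and irradiated at 3 Gy (115 cGy/min) twice weekly for four weeks. Test compound given IP at 60mg/kg right after irradiation and 6h later. Tumors measured twice weekly. ALDH+CD44high CSC fraction measured by flow cytometry on day 28, then related to tumor treatment/control ratio by linear regression.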

[19] = test system: 049C cells; assay: nonadherent sphere formation; assay type: cell-based, human; conditions: 1,000nM, 10 days
How it was run: as §1

[20] = test system: Det562 HNSCC cells; assay: clonogenic survival assay; assay type: cell-based, human; conditions: read-out: IC50, clonogenicity, drug 24h, then 9 days growth
[21] = test system: 067C cells; assay: protein synthesis, methionine analog incorporation; assay type: cell-based, human; conditions: 1nM
[22] = test system: 013C cells; assay: protein synthesis, methionine analog incorporation; assay type: cell-based, human; conditions: 10nM
[23] = test system: CUHN004 PDX; assay: PDX efficacy study; assay type: in vivo, Athymic Nude-Foxn1^nu mice
[24] = test system: 036C cells; assay: SRB antiproliferative assay; assay type: cell-based, human; conditions: read-out: IC50, antiproliferative
[25] = test system: CUHN013 CSCs; assay: sphere formation by CSCs sorted from PDX tumors; assay type: cell-based, human; conditions: 1,000nM
[26] = test system: CUHN047 PDX; assay: PDX efficacy study; assay type: in vivo, Athymic Nude-Foxn1^nu mice; conditions: for T/C (treatment vs control): twice weekly, day 28
How it was run: as §3

[27] = test system: 036C cells; assay: nonadherent sphere formation; assay type: cell-based, human; conditions: 1,000nM, 10 days
How it was run: as §1

[28] = test system: Myc in 049C cells; assay: Western blot densitometry of Myc; assay type: cell-based, human; conditions: 24h
[29] = test system: Myc in 036C cells; assay: Western blot densitometry of Myc; assay type: cell-based, human; conditions: 24h
[30] = test system: 049C cells; assay: SRB antiproliferative assay; assay type: cell-based, human; conditions: read-out: IC50, antiproliferative
[31] = test system: CUHN036 PDX; assay: PDX efficacy study; assay type: in vivo, Athymic Nude-Foxn1^nu mice; conditions: for T/C (treatment vs control): twice weekly, day 28
How it was run: as §3

[32] = test system: four non-transformed normal lines; assay: clonogenic radio-modulation; assay type: cell-based
[33] = SVC112 alone, 60mg/kg IP at 0h and 6h
[34] = radiation (3Gy) plus SVC112 60mg/kg
[35] = radiation plus SVC112, by day 28

COC(=O)C[C@](O)(CCCC(C)(C)O)C(=O)O[C@@H]1C(OC)=C[C@]23CCCN2CCc2cc4c(cc2[C@H]13)OCO4 [HHT, Homoharringtonine, reference compound]
sphere formation [1]: blocked nearly all sphere formation
suppression of translation [2]: > 85%
inhibition of protein synthesis [2]: Greater than 75%

Meta Br-N-29-H derivative of RA-VII [SVC112]
IC50 [3]: ~280 nM
dose-modifying factor (DMF) of radiation [4]: > 1
sphere formation blocked [5]: 79%
increase in captured ribosome protected fragments of DUSP1 [6]: 238 fold
increase in captured ribosome protected fragments of MAFF [6]: 346 fold
increase in captured ribosome protected fragments of NUAK2 [6]: 666 fold
increase in captured ribosome protected fragments of SERTAD1 [6]: 1699 fold
IC50 [7]: 9.3 nM
Myc reduction [8]: > 80%
IC50 [9]: 155 nM
sphere formation by CSCs [10]: blocked sphere formation
IC50 [11]: 81 ± 16 nM
IC50 [12]: 50.5 nM
release of eEF2 from the ribosome (immunoprecipitation of eEF2 with Rpl13a) [13]: blocked the release of eEF2 from the ribosome
Myc level, % of baseline [14]: > 60%
sphere formation by CSCs [15]: blocked sphere formation
sphere formation blocked [16]: 74%
decrease of protein synthesis [17]: > 50%
tumor response ([18]; SVC112 alone or with radiation, twice weekly): did not respond to any treatment
decrease of CSC fraction (ALDH+CD44hi) in tumors ([18]; radiation plus SVC112, day 28): 2.4 fold
sphere formation blocked [19]: 48%
IC50 [20]: ~15 nM
decrease of protein synthesis [21]: > 50%
suppression of translation [2]: > 85%
inhibition of protein synthesis [2]: Greater than 75%
inhibition of protein synthesis [22]: ~ 50%
T/C (treatment vs control) ([23]; radiation (3Gy) plus SVC112 60mg/kg, twice weekly, day 28): 0.19±0.05
decrease of CSC fraction (ALDH+CD44hi) in tumors ([23]; radiation plus SVC112, day 28): 7.9 fold
IC50 [24]: 3.8 nM
sphere formation by CSCs [25]: formed fewer, albeit normal-sized spheres
T/C (treatment vs control) [26, 33]: 0.37±0.07
T/C (treatment vs control) [26, 34]: −0.02±0.03
tumors with complete regression [26, 35]: six out of ten
decrease of CSC fraction (ALDH+CD44hi) in tumors ([26]; radiation plus SVC112, day 28): 7.6 fold
sphere formation blocked [27]: 100%
Myc reduction [28]: > 80%
Myc reduction [29]: > 80%
IC50 [30]: 24.1 nM
T/C (treatment vs control) [31, 33]: 0.45±0.12
T/C (treatment vs control) [31, 34]: 0.08±0.08
tumors that continued to regress and did not regrow after ending treatment ([31]; radiation plus SVC112, after end of treatment): six of eight
tumors with complete regression [31, 35]: four of twelve
decrease of CSC fraction (ALDH+CD44hi) in tumors ([31]; radiation plus SVC112, day 28): 10.4 fold
dose-modifying factor (DMF) of radiation [32]: near or below 1
